The text below walks through data of ChEMBL document CHEMBL4261608, “Design, synthesis and anti-mycobacterial activity evaluation of benzofuran-isatin hybrids” (Eur J Med Chem, 2018).

≈ marks a conversion by molar mass, not a printed value.

Data set [1] is described as follows: Tmax in ICR mouse at 25 mg/kg, po administered as single dose. The class given is ADME, organism-based. As to conditions: in vivo. The method in brief: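 SPF female ICR mice (20-25 g), 3 per group, given a single oral dose of 25 mg/kg as a suspension in 0.5% CMC. Blood drawn from the jugular vein at 0.25, 0.5, 1, 2, 4, 6, 8 and 24 h post-dose. AUC(0-inf), t1/2, Cmax and Tmax derived directly from the concentration-time data.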

Data set [2] is described as follows: Cytotoxicity against African green monkey Vero cells after 72 hrs by MTT assay. The following applies: chlorocebus sabaeus. The class given is cell-based.
Data set [3] is described as follows: Selectivity index, ratio of CC50 for African green monkey Vero cells to MIC for Mycobacterium tuberculosis H37Rv. The class given is toxicity. The following applies: read-out: Selectivity Index. The method in brief: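 SI calculated as CC50/MIC against H37Rv. Viability read by MTT, CC50 by Bliss analysis. MIC comes from the 7-day visual broth test.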
For data set [4], the system named is Mycobacterium tuberculosis. In words: Antimycobacterial activity against Mycobacterium tuberculosis H37Rv incubated for 7 days by rapid direct susceptibility test. The following applies: 168 h. The class given is functional. An outline of the steps:
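Two-fold dilutions of compound mixed with MTB suspension holding 4×10^-3 mg cells (H37Rv, or MDR strain resistant to ethambutol, INH and RIF) in 48-well plates. Incubation at 37 °C in a wet box. Cells in each well observed by continuous visual high-magnification system, re-read 7 days later. MIC taken as lowest concentration inhibiting visible growth.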

For the molecule `CCOC(=O)c1c(-c2ccc(OC)cc2)oc2ccc(OCc3cn(CCN4C(=O)/C(=N/NC(N)=S)c5cc(OC)ccc54)nn3)cc12`, the Tmax in data set [1] amounted to 1.24 h.

Turning to `CCOC(=O)c1c(-c2ccc(O)cc2)oc2ccc(O)c(CN3CCCCC3)c12`, the Tmax in data set [1] is 3.46 h.

The molecule `NNC(=O)c1ccncc1` [ISONIAZID] displayed a CC50 at 72 h in data set [2] of 256 µM. Besides, the selectivity ratio in data set [3] is 4096. The same molecule returned an MIC in data set [4] of 0.06 µg/mL (≈ 0.438 µM).

`CO[C@H]1/C=C/O[C@@]2(C)Oc3c(C)c(O)c4c(O)c(c(/C=N/N5CCN(C)CC5)c(O)c4c3C2=O)NC(=O)/C(C)=C\C=C\[C@H](C)[C@H](O)[C@@H](C)[C@@H](O)[C@@H](C)[C@H](OC(C)=O)[C@@H]1C` [RIFAMPIN] gave a CC50 at 72 h in data set [2] of 512 µM. In data set [3], the selectivity ratio worked out at 1024.
